Source: ChEMBL document CHEMBL1147798, “Novel bis(1H-indol-2-yl)methanones as potent inhibitors of FLT3 and platelet-derived growth factor receptor tyrosine kinase” (J Med Chem, 2006)
The source made the active and inactive calls. The calls are words filed in the database; no cut-off is given here.

Key:
[1] = biological target: Tyrosine-protein kinase ABL1 (Homo sapiens, UniProt P00519); experiment: Inhibition of recombinant Abl
In short: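 0.5 µg GST-c-Abl catalytic domain preincubated 10 min on ice with inhibitor (DMSO stock) in 50 mM Tris-HCl pH 7.5, 10 mM MgCl₂, 10 µM orthovanadate, 1 mM DTT; [³²Pγ]ATP, final ATP 111 nM, 30 °C 30 min; SDS-PAGE; autophosphorylation radioactivity normalized to Coomassie-stained protein.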

Bcr/Abl fusion protein = Bcr/Abl fusion protein (Homo sapiens, UniProt P00519); experiment: Inhibition of oncogenic Bcr-Abl kinase in K562 cells; assay type: cell-based
Chain of Bcr/Abl fusion protein (P00519 whole entry, the tested form may be a part): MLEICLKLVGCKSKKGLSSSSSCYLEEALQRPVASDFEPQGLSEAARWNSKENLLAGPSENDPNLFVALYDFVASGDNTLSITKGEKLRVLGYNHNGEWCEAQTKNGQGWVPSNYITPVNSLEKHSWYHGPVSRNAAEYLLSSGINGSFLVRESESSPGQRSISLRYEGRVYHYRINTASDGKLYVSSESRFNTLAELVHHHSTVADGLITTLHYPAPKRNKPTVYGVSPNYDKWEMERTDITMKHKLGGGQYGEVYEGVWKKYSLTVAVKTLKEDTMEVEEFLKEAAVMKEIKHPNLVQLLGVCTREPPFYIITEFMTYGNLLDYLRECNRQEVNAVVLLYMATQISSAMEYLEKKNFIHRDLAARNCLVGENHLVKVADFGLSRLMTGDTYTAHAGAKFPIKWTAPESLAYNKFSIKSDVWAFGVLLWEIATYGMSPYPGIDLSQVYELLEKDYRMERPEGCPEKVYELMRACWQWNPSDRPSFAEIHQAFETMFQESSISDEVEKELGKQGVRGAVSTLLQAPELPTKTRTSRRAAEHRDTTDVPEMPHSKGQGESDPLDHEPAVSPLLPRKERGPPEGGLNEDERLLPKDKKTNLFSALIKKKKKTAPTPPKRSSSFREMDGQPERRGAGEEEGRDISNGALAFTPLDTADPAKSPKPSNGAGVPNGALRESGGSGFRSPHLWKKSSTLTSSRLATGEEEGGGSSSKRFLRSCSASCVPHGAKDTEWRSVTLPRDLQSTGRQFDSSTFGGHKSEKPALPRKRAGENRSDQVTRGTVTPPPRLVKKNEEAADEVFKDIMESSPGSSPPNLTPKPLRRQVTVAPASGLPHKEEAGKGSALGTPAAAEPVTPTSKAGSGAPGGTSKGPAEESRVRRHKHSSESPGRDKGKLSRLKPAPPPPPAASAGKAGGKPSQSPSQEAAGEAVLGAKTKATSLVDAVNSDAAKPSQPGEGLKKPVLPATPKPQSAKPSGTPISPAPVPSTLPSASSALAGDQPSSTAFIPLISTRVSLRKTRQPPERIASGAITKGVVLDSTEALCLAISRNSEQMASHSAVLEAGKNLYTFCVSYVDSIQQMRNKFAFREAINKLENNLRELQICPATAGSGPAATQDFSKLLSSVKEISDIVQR
Chain of Bcr/Abl fusion protein (P11274 whole entry, further chain, the tested form may be a part): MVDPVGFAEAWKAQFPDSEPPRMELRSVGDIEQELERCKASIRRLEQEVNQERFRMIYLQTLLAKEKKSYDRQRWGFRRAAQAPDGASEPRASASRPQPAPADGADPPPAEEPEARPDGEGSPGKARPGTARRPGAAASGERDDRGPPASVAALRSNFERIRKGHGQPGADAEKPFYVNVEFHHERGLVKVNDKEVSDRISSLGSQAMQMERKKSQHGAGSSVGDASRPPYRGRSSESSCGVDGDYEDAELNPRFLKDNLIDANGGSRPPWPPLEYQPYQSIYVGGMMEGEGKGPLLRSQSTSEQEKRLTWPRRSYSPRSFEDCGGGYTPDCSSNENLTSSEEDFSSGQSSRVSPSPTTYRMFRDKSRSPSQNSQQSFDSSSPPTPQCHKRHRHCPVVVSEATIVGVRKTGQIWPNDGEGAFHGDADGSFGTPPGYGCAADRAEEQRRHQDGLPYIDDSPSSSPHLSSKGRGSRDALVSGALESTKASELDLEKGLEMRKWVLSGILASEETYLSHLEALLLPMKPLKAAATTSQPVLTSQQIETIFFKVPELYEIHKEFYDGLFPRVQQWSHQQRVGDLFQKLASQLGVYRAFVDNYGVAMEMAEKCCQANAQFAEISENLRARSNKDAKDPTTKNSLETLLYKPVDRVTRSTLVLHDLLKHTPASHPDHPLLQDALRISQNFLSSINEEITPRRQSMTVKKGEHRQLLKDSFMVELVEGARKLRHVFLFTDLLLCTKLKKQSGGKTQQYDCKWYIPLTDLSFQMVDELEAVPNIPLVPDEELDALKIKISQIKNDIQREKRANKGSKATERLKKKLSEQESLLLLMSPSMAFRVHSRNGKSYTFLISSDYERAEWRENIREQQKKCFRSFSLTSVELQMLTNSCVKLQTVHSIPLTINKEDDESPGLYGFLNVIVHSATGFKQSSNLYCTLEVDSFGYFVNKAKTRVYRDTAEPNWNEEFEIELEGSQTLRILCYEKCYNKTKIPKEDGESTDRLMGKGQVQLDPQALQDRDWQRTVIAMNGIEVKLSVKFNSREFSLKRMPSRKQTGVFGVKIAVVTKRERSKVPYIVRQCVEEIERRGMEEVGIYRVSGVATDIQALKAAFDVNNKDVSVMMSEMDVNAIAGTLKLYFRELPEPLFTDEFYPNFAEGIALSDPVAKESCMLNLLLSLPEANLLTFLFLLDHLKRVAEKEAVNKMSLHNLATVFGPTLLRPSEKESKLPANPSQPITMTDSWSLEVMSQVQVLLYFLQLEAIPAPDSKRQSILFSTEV
In short: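 K562 cells, 2 × 10⁶ in 1 mL serum-free RPMI1640, inhibitor or 1% DMSO at 37 °C for 2 h; lysates immunoblotted with anti-pAbl and anti-Abl to gauge Bcr-Abl autophosphorylation.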

[2] = biological target: T1, Receptor-type tyrosine-protein kinase FLT3 (Homo sapiens, UniProt P36888); experiment: Inhibition of endogenous FLT3 in EOL1 cells; assay type: cell-based
T1 sequence (P36888 whole entry): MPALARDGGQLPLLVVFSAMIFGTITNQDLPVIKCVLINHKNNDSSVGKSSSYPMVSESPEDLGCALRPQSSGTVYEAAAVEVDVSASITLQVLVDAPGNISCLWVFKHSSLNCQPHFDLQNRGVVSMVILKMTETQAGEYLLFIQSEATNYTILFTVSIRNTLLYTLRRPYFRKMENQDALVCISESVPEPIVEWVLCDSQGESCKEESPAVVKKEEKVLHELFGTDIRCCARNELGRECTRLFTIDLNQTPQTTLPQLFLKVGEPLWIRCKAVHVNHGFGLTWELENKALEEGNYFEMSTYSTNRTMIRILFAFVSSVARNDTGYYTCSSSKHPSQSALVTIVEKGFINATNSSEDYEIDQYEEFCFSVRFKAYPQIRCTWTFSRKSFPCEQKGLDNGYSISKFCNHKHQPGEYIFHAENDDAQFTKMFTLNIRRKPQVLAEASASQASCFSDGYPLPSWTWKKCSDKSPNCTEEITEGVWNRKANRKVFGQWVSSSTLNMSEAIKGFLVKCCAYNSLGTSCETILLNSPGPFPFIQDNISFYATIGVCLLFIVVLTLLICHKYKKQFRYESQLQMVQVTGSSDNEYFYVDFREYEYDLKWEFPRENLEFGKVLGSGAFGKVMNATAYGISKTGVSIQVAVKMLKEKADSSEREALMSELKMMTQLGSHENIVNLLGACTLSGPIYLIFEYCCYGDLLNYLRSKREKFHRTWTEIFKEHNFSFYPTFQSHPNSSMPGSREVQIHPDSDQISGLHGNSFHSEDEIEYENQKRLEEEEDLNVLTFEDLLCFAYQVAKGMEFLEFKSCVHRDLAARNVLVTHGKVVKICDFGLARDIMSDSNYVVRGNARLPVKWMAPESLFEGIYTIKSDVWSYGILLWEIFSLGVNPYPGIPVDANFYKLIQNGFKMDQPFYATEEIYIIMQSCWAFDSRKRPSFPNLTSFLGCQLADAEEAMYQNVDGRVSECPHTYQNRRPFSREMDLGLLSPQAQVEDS

[3] = biological target: Platelet-derived growth factor receptor (Mus musculus, UniProt P05622+P26618); experiment: Inhibition of endogenous PDGFR in Swiss3T3 fibroblasts
[4] = biological target: T1, Receptor-type tyrosine-protein kinase FLT3; experiment: Inhibition of human FLT3
[5] = biological target: Platelet-derived growth factor receptor beta (Homo sapiens, UniProt P09619); experiment: Inhibition of human PDGFR beta
Chain of Platelet-derived growth factor receptor beta (P09619 whole entry): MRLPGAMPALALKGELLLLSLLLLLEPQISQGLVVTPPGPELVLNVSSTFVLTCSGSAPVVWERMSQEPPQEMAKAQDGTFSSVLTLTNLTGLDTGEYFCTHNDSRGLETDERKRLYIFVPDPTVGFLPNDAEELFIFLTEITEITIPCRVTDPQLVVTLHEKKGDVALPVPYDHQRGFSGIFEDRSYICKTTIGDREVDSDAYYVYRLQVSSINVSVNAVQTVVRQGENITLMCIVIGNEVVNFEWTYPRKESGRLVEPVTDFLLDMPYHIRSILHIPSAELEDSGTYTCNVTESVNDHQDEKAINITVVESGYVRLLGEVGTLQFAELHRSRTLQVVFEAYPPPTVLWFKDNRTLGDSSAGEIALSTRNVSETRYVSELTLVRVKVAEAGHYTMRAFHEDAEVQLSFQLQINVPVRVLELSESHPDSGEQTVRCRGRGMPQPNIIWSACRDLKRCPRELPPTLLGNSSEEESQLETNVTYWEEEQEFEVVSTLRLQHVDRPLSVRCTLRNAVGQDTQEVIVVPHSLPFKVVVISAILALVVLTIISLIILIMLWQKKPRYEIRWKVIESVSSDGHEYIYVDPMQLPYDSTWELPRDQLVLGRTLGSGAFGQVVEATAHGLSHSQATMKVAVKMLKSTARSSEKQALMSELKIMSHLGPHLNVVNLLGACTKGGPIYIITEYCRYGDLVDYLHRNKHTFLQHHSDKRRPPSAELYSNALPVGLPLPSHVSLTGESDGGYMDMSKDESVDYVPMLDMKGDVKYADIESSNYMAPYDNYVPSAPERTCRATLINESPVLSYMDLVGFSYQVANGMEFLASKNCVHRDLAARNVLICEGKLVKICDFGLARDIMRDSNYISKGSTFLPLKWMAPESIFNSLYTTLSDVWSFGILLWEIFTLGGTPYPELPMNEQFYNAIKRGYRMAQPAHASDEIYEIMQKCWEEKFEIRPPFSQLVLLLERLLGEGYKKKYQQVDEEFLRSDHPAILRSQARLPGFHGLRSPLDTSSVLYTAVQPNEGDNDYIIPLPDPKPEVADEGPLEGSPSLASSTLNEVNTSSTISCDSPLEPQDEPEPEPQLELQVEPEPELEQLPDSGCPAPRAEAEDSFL

[6] = biological target: Mast/stem cell growth factor receptor Kit (Homo sapiens) (UniProt P10721); experiment: Inhibition of DNA synthesis in IL3 dependent FDC-P1 cells expressing KIT D814V mutant; assay type: functional, cell-based
Chain of Mast/stem cell growth factor receptor Kit (Homo sapiens) (P10721 whole entry): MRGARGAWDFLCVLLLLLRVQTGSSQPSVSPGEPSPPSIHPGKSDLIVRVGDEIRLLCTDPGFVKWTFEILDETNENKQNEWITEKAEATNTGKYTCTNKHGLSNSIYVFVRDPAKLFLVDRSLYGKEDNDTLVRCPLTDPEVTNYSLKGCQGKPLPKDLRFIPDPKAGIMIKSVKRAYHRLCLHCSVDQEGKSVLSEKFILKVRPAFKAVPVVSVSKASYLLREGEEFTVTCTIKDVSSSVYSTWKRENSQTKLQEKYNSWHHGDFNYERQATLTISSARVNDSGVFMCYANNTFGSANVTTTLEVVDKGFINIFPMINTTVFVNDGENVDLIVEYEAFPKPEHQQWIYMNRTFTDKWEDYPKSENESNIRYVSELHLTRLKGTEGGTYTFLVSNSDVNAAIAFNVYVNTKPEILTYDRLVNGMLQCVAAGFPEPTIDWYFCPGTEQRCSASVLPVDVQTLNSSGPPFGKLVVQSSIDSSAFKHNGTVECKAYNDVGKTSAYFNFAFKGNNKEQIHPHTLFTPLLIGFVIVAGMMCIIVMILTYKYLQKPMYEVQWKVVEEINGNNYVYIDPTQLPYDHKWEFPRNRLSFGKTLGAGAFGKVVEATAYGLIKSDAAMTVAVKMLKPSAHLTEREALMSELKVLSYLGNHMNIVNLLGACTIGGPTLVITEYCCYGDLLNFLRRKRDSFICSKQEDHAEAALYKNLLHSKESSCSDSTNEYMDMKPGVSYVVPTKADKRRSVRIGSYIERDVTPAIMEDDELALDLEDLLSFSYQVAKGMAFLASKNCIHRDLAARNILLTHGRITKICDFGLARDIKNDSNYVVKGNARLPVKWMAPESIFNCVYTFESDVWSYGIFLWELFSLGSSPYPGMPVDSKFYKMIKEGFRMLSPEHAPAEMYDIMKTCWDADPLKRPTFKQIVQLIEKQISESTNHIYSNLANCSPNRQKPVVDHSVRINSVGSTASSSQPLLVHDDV
In short: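 Parental FDC-P1 cells or FDC-P1 lines expressing KIT variants treated 42 h with compound, with or without IL-3 or stem cell factor; DNA synthesis measured as [³H]thymidine incorporation.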

Chain of Tyrosine-protein kinase ABL1 (P00519 whole entry, the tested form may be a part): as the sequence (P00519 whole entry, the tested form may be a part) above

IC50 [3]	SMILES	further results
300 nM	O=C(c1cc2cc(O)ccc2[nH]1)c1cc2cc(O)ccc2[nH]1	IC50 [1]: 1300 nM; IC50 (Bcr/Abl fusion protein): 4200 nM; IC50 [2]: 40 nM; IC50 [4]: 33 nM; IC50 [5]: 171 nM
1500 nM	COc1cccc2[nH]c(C(=O)c3cc4ccccc4[nH]3)cc12	–
3500 nM	Cc1ccc2[nH]c(C(=O)c3cc4cc(O)ccc4[nH]3)cc2c1	–
10000 nM	Cc1cccc2[nH]c(C(=O)c3cc4cc(OCCN5CCCCC5)ccc4[nH]3)cc12	IC50 [5]: 1200 nM
840 nM	COc1ccc2[nH]c(C(=O)c3cc4ccc(F)cc4[nH]3)cc2c1	–
580 nM	Cc1ccc2cc(C(=O)c3cc4cc(O)ccc4[nH]3)[nH]c2c1	–
960 nM	Cc1cccc2[nH]c(C(=O)c3cc4cc(O)ccc4[nH]3)cc12	Activity [6]: inactive; IC50 [5]: 458 nM
1000 nM	O=C(c1cc2ccccc2[nH]1)c1cc2ccccc2[nH]1	–
5400 nM	Cc1cc2ncc(-c3ccccc3)nc2cc1C [AG1295]	IC50 [2]: 1100 nM
510 nM	COc1ccc2[nH]c(C(=O)c3cc4ccc(C)cc4[nH]3)cc2c1	–
> 30000 nM	COc1ccc2[nH]c(C(=O)c3cc4c(Cl)cccc4[nH]3)cc2c1	–
4030 nM	COc1ccc2[nH]c(C(=O)c3cc4c(C)cccc4[nH]3)cc2c1	–
10000 nM	O=C(c1cc2ccccc2[nH]1)c1cc2cc(Oc3ccccc3)ccc2[nH]1	–
200 nM	O=C(c1cc2ccccc2[nH]1)c1cc2cc(O)ccc2[nH]1	IC50 [2]: 570 nM
6100 nM	O=C(c1cc2cc(O)ccc2[nH]1)c1cc2c(Br)cccc2[nH]1	–
1000 nM	COc1ccc2cc(C(=O)c3cc4cc(OCCN5CCCCC5)ccc4[nH]3)[nH]c2c1	–
8100 nM	COc1ccc2[nH]c(C(=O)c3cc4c(F)cccc4[nH]3)cc2c1	–
620 nM	O=C(c1cc2cc(O)ccc2[nH]1)c1cc2c(F)cccc2[nH]1	–
590 nM	O=C(c1cc2cc(O)ccc2[nH]1)c1cc2ccc(F)cc2[nH]1	–
> 30000 nM	COc1ccc2[nH]c(C(=O)c3cc4cc(C)ccc4[nH]3)cc2c1	–

IC50 [3]	SMILES	further results
2900 nM	COc1cccc2cc(C(=O)c3cc4cc(O)ccc4[nH]3)[nH]c12	–
2800 nM	COc1ccc2cc(C(=O)c3cc4cc(OCCN(C)C)ccc4[nH]3)[nH]c2c1	–
4800 nM	O=C(c1cc2cc(O)ccc2[nH]1)c1cc2cccc(F)c2[nH]1	IC50 [2]: > 30000 nM
200 nM	COc1ccc2[nH]c(C(=O)c3cc4ccc(Cl)cc4[nH]3)cc2c1	IC50 [5]: 55 nM
960 nM	COc1cccc2[nH]c(C(=O)c3cc4cc(O)ccc4[nH]3)cc12	–
760 nM	O=C(c1cc2ccccc2[nH]1)c1cc2cc(F)ccc2[nH]1	–
500 nM	O=C(c1cc2cc(F)ccc2[nH]1)c1cc2cc(OCCN3CCCCC3)ccc2[nH]1	–
2500 nM	COc1ccc2[nH]c(C(=O)c3cc4cc(Cl)ccc4[nH]3)cc2c1	–
4400 nM	CCc1cccc2cc(C(=O)c3cc4cc(O)ccc4[nH]3)[nH]c12	–
8500 nM	COc1ccc2[nH]c(C(=O)c3cc4cc(Br)ccc4[nH]3)cc2c1	–
1200 nM	Cc1cccc2[nH]c(C(=O)c3cc4cc(F)ccc4[nH]3)cc12	–
650 nM	COc1ccc2cc(C(=O)c3cc4cc(O)ccc4[nH]3)[nH]c2c1	–
730 nM	O=C(c1cc2cc(O)ccc2[nH]1)c1cc2cc(F)ccc2[nH]1	–
500 nM	O=C(c1cc2cc(O)ccc2[nH]1)c1cc2c(Cl)cccc2[nH]1	–
> 30000 nM	COc1ccc2cc(C(=O)c3cc4cc(OCc5ccccc5)ccc4[nH]3)[nH]c2c1	–
> 30000 nM	COc1ccc2[nH]c(Cc3cc4cc(F)ccc4[nH]3)cc2c1	IC50 [2]: > 30000 nM
> 30000 nM	COc1ccc2[nH]c(Cc3cc4ccccc4[nH]3)cc2c1	IC50 [2]: > 30000 nM
400 nM	COc1ccc2[nH]c(C(=O)c3cc4cc(F)ccc4[nH]3)cc2c1	–
5800 nM	O=C(c1cc2cc(F)ccc2[nH]1)c1cc2cc(OCc3ccccc3)ccc2[nH]1	IC50 [2]: > 30000 nM
> 30000 nM	COc1ccc2[nH]c(C(=O)c3cc4cccc(Cl)c4[nH]3)cc2c1	IC50 [2]: > 30000 nM
